These results are taken from ChEMBL document CHEMBL1154182 (J Med Chem, 2009).

pEC50, pKi: −log10 of the molar value. Numbered stars: 1 amine (or outer) side, 2 acyl side, 3 side chain; on linkers, the order of the positions; unused ones are H or OH. Bridge positions count the residues as written; N and C are the ends. Square brackets hold non-standard residues; d marks the D form. Peptide text beside a SMILES is read from it. 1Nal = N[C@@H](Cc1cccc2ccccc12)C(=O)O; 2Nal = N[C@@H](Cc1ccc2ccccc2c1)C(=O)O; CH2 = C([*:1])[*:2]

Assay [1] deals with T1, Mu-type opioid receptor (Rattus norvegicus, UniProt P33535). Description: Displacement of [3H]diprenorphine from rat mu opioid receptor expressed in rat C6 cells after 1 hr by liquid scintillation counting. The assay is classed as cell-based. In outline: (§1)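 Membranes from C6 glioma cells stably expressing rat MOR or DOR, or CHO cells expressing human KOR (10-20 μg protein), incubated with 0.2 nM [3H]diprenorphine and increasing peptide concentrations in 50 mM Tris-HCl pH 7.4 for 1 h at 25 °C. Filtered and counted by scintillation. Nonspecific binding defined with 10 μM naloxone.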
T1 sequence (P33535 whole entry): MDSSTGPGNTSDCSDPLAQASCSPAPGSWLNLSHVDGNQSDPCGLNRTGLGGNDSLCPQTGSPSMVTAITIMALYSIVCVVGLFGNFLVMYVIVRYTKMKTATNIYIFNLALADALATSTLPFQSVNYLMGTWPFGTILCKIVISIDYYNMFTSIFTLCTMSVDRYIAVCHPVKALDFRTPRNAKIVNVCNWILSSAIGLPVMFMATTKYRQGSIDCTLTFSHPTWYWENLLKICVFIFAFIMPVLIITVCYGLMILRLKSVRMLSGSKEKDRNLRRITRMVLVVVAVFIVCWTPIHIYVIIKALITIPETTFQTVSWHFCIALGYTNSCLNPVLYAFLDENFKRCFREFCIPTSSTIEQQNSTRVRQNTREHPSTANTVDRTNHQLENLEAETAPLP
(In general: Displacement assays read how much labelled ligand stays bound in the presence of the test substance.)

Assay [2] concerns the target Delta-type opioid receptor (Rattus norvegicus) (UniProt P33533). Description: Agonist activity at rat delta opioid receptor expressed in rat C6 cells assessed as stimulation of [35S]GTPgammaS binding at 10 uM after 1 hr by liquid scintillation counting relative to SNC80. The assay is classed as functional, cell-based. A digest of the protocol: (§2)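 Membranes (20-30 μg protein) from C6-MOR, C6-DOR or CHO-KOR cells incubated 1 h at 25 °C in 50 mM Tris-HCl pH 7.4, 100 mM NaCl, 5 mM MgCl2 with 0.1 nM [35S]GTPγS, 100 μM GDP and peptide at 0.001-10000 nM or 10 μM. Filtered and counted.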
On the technique in general: Binding of GTPγS marks nucleotide exchange on a G protein.

Assay [3] deals with T2, Kappa-type opioid receptor (Homo sapiens, UniProt P41145). Description: Displacement of [3H]diprenorphine from human kappa opioid receptor expressed in CHO cells after 1 hr by liquid scintillation counting. It counts as cell-based. In outline:
as §1

Assay [4] deals with T2, Kappa-type opioid receptor. Description: Ratio of compound Ki to 5R,8S,11S,14S)-14-((S)-2-amino-3-(4-hydroxyphenyl)propanamido)-8,11-dibenzyl-7,10,13-trioxo-1,3-dithia-6,9,12-triazacyclopentadecane-5-carboxamide Ki for human kappa opioid receptor expressed in CHO cells. It counts as cell-based.
In assay [5] the target is Delta-type opioid receptor (Rattus norvegicus) (UniProt P33533). Description: Ratio of compound Ki to 5R,8S,11S,14S)-14-((S)-2-amino-3-(4-hydroxyphenyl)propanamido)-8,11-dibenzyl-7,10,13-trioxo-1,3-dithia-6,9,12-triazacyclopentadecane-5-carboxamide Ki for rat delta opioid receptor expressed in rat C6 cells. The assay is classed as cell-based.
Chain of Delta-type opioid receptor (Rattus norvegicus) (P33533 whole entry): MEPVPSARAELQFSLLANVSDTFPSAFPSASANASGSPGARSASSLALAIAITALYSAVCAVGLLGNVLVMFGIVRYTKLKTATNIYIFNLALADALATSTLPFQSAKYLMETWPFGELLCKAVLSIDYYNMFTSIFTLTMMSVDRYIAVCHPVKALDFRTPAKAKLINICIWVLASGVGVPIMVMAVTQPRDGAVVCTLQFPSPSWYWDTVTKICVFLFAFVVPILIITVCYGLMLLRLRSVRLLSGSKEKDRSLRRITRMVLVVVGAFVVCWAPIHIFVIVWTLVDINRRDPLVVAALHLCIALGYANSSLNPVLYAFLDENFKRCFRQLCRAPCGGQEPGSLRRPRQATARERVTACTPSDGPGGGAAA
Assay [6] deals with T2, Kappa-type opioid receptor. Description: Agonist activity at human kappa opioid receptor expressed in CHO cells assessed as stimulation of [35S]GTPgammaS binding at 10 uM after 1 hr by liquid scintillation counting relative to U69593. The assay is classed as functional, cell-based. A digest of the protocol:
as §2

Assay [7] deals with Mu-type opioid receptor (Rattus norvegicus) (UniProt P33535). Description: Agonist activity at rat mu opioid receptor expressed in rat C6 cells assessed as stimulation of [35S]GTPgammaS binding at 10 uM after 1 hr by liquid scintillation counting relative to DAMGO. The assay is classed as functional, cell-based. A digest of the protocol:
as §2

In assay [8] the target is T3, Delta-type opioid receptor (Rattus norvegicus, UniProt P33533). Description: Displacement of [3H]diprenorphine from rat delta opioid receptor expressed in rat C6 cells after 1 hr by liquid scintillation counting. The assay is classed as cell-based. In outline: as §1
T3 sequence (P33533 whole entry): as above
The target in assay [9] is Delta-type opioid receptor (Rattus norvegicus) (UniProt P33533). Particulars: C6, 1 uM.
In assay [10] the target is T3, Delta-type opioid receptor. Description: Binding affinity to rat delta opioid receptor expressed in rat C6 cells. The assay is classed as cell-based. A digest of the protocol:
as §1

Assay [11] addresses T1, Mu-type opioid receptor. Description: Agonist activity at rat mu opioid receptor expressed in rat C6 cells assessed as stimulation of [35S]GTPgammaS binding after 1 hr by liquid scintillation counting. The assay is classed as functional, cell-based. In outline: as §2
Assay [12] concerns the target T3, Delta-type opioid receptor. Description: Agonist activity at rat delta opioid receptor expressed in rat C6 cells assessed as inhibition of forskolin-stimulated cAMP production after 30 mins by radioimmunoassay. (cAMP levels reflect the balance of adenylyl cyclase and phosphodiesterase activity.)
Assay [13] deals with Delta-type opioid receptor (Rattus norvegicus) (UniProt P33533). Conditions: C6, 1 uM. This is another data set of the same source.
Assay [14] concerns the target T2, Kappa-type opioid receptor. Description: Agonist activity at human kappa opioid receptor expressed in CHO cells assessed as stimulation of [35S]GTPgammaS binding after 1 hr by liquid scintillation counting. The assay is classed as functional, cell-based. In outline: as §2

T2 sequence (P41145 whole entry): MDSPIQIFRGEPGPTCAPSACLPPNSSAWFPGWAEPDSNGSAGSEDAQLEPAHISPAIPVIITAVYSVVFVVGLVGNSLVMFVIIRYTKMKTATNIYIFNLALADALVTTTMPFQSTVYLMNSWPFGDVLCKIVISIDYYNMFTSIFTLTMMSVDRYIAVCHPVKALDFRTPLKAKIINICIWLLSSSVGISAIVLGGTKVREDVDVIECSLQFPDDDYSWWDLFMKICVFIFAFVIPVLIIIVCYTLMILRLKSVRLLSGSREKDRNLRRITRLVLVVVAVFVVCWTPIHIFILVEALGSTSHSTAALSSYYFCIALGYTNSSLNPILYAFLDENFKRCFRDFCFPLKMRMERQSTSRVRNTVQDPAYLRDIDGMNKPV
Chain of Mu-type opioid receptor (Rattus norvegicus) (P33535 whole entry): as the sequence (P33535 whole entry) above

A word on the pKi: it is −log10 of the Ki, conventionally taken in molar units. On to `NC(=O)[C@@H]1CSCSC[C@@H](NC(=O)[C@@H](N)Cc2ccc(O)cc2)C(=O)N[C@@H](Cc2ccc3ccccc3c2)C(=O)N[C@@H](Cc2ccccc2)C(=O)N1` (H-Y[dC][2Nal]FC-NH2; linker 2-5 via CH2), for which the pKi is 9.33 at Mu-type opioid receptor [1], 7.16 in assay [3] and 7.82 in assay [8]. The Efficacy in assay [2] came out at 23%; in assay [6], 35%; in [7], 34%. In addition, the Ratio Ki in [4] and in assay [5] was greater than 10 each time.
On to `NC(=O)[C@@H]1CSCSC[C@@H](NC(=O)[C@@H](N)Cc2ccc(O)cc2)C(=O)N[C@@H](Cc2ccccc2)C(=O)N[C@@H](Cc2cccc3ccccc23)C(=O)N1` (H-Y[dC]F[1Nal]C-NH2; linker 2-5 via CH2), for which the pKi on Mu-type opioid receptor [1] was 9.21; in assay [3], 8.22; in assay [8] it was 8.28. For the same compound, the Efficacy came to 22% in assay [2], 87% in [6] and 100% in [7].
Broadly, the inhibition is the relative decrease from the control value, in per cent. For orientation: pEC50 means the EC50 on a negative log10 scale, so that one unit is a factor of ten. In the case of `NC(=O)[C@@H]1CSCSC[C@@H](NC(=O)[C@@H](N)Cc2ccc(O)cc2)C(=O)N[C@@H](Cc2ccccc2)C(=O)N[C@@H](Cc2ccc3ccccc3c2)C(=O)N1` (H-Y[dC]F[2Nal]C-NH2; linker 2-5 via CH2), the pKi is 9.33 on Mu-type opioid receptor [1], 8.68 in assay [10], 8.89 in assay [3] and 9.32 in assay [8]. Further, the inhibition came out at 37% in assay [9] and 55% in [13]. The figures for the Efficacy in assay [2], in assay [6] and in assay [7] were 7%, 89% and 99%, respectively. Moreover, the pEC50 is 8.92 on Mu-type opioid receptor [11], 7.44 in assay [12] and 7.92 in assay [14].
On to `NC(=O)[C@@H]1CSSC[C@@H](NC(=O)[C@@H](N)Cc2ccc(O)cc2)C(=O)N[C@@H](Cc2ccccc2)C(=O)N[C@@H](Cc2cccc3ccccc23)C(=O)N1` (H-Y[dC]F[1Nal]C-NH2; disulfide 2-5), for which the pKi at Mu-type opioid receptor [1] is 8.60; in assay [3], 7.96; in assay [8], 8.15. The Efficacy amounted to 15% in assay [2], 100% in assay [6] and 88% in [7].
`NC(=O)[C@@H]1CSCSC[C@@H](NC(=O)[C@@H](N)Cc2ccc(O)cc2)C(=O)N[C@@H](Cc2cccc3ccccc23)C(=O)N[C@@H](Cc2ccccc2)C(=O)N1` (H-Y[dC][1Nal]FC-NH2; linker 2-5 via CH2): the pKi is 9.48 at Mu-type opioid receptor [1], 8.24 in assay [3] and 7.47 in assay [8]. Moreover, the Efficacy was determined as 23% in assay [2], 77% in assay [6] and 91% in [7]. In addition, the Ratio Ki in assay [5] is greater than 10.
In turn, `C=CCN1C[C@H](C)N([C@H](c2ccc(C(=O)N(CC)CC)cc2)c2cccc(OC)c2)C[C@H]1C` returned an inhibition in assay [9] of 67%.
As to `NC(=O)[C@@H]1CSSC[C@@H](NC(=O)[C@@H](N)Cc2ccc(O)cc2)C(=O)N[C@@H](Cc2cccc3ccccc23)C(=O)N[C@@H](Cc2ccccc2)C(=O)N1` (H-Y[dC][1Nal]FC-NH2; disulfide 2-5), the pKi is 10.10 on Mu-type opioid receptor [1], 7.68 in [3] and 7.47 in assay [8]. The Efficacy came to 0% in assay [2], 59% in assay [6] and 33% in assay [7]. Moreover, the Ratio Ki in [5] is greater than 10.
For the compound `NC(=O)[C@@H]1CSSC[C@@H](NC(=O)[C@@H](N)Cc2ccc(O)cc2)C(=O)N[C@@H](Cc2ccccc2)C(=O)N[C@@H](Cc2ccc3ccccc3c2)C(=O)N1` (H-Y[dC]F[2Nal]C-NH2; disulfide 2-5), the pKi was 8.92 on Mu-type opioid receptor [1], 8.23 in assay [3] and 7.96 in [8]. The Efficacy in [2] was 2%; in assay [6], 49%; in assay [7] it was 90%.
For `NC(=O)[C@@H]1CSSC[C@@H](NC(=O)[C@@H](N)Cc2ccc(O)cc2)C(=O)N[C@@H](Cc2ccc3ccccc3c2)C(=O)N[C@@H](Cc2ccccc2)C(=O)N1` (H-Y[dC][2Nal]FC-NH2; disulfide 2-5), the pKi was 9.14 at Mu-type opioid receptor [1], 6.84 in assay [3] and 7.26 in [8]. The Efficacy in assay [2] was 0.7%; in [6] it was 7.5%; in [7], 34%. For the same compound, the Ratio Ki in assay [4] and in assay [5] was greater than 10 in each case.
